{"source": "ChEMBL document CHEMBL5724801", "about": "“EUbOPEN Chemogenomics Library - Multiplex” (2024)", "test_system": "HEK-293T", "assay": "Multiplex assay against HEK293T", "type": "toxicity, cell-based", "conditions": "human", "how_it_was_run": "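Phenotypes for tubulin, mitochondrial mass and membrane permeability are expressed as per cents of healthy-nucleus cells. Cells were stained live at seeding with Hoechst33342, BioTracker Green Microtubule Cytoskeleton Dye, MitoTracker Red and Annexin V Alexa Fluor 680, then imaged after compound addition on a CQ1 microscope at 37°C and 5% CO2. Machine-learning gating in CellPathfinder separated Hoechst high-intensity objects from normal cells, divided normal cells by nuclear state (healthy, pyknosed, fragmented) and divided pyknosed cells into mitotic or apoptotic.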", "key": {"[1]": {"conditions": "12 h, 1 µM, compound concentration 1 uM"}, "[2]": {"conditions": "12 h, 10 µM, compound concentration 10 uM"}, "[3]": {"conditions": "24 h, 1 µM, compound concentration 1 uM"}, "[4]": {"conditions": "24 h, 10 µM, compound concentration 10 uM"}, "[5]": {"conditions": "48 h, 1 µM, compound concentration 1 uM"}, "[6]": {"conditions": "48 h, 10 µM, compound concentration 10 uM"}}, "note": "“And” between values parts separate entries of the source, which are not always exact repeats. Equal entries are not always repeated."}
{"smiles": "Clc1ccccc1C(c1ccccc1)(c1ccccc1)n1cccn1", "values": [{"measurement": "Population Apoptotic (%)", "setting": "[1]", "value": "7.87% and 11.11%"}, {"measurement": "Population Fragmented Nuclei (%)", "setting": "[1]", "value": "1.79% and 6.3%"}, {"measurement": "Population Hoechst High Intensity Objects (%)", "setting": "[1]", "value": 0, "unit": "%"}, {"measurement": "Population Membrane Permeable-Phenotype (%)", "setting": "[1]", "value": "0% and 5%"}, {"measurement": "Population Mitochondria Different-Phenotype (%)", "setting": "[1]", "value": "33.99% and 35%"}, {"measurement": "Population Mitotic Cells (%)", "setting": "[1]", "value": "92.13% and 88.89%"}, {"measurement": "Population Normal (%)", "setting": "[1]", "value": 100, "unit": "%"}, {"measurement": "Population Pyknosed Nuclei (%)", "setting": "[1]", "value": "37.8% and 77.95%"}, {"measurement": "Total Cell Count", "setting": "[1]", "value": "336 and 127"}, {"measurement": "Population Apoptotic (%)", "setting": "[2]", "value": "10.45% and 10.49%"}, {"measurement": "Population Fragmented Nuclei (%)", "setting": "[2]", "value": "2.33% and 0.57%"}, {"measurement": "Population Hoechst High Intensity Objects (%)", "setting": "[2]", "value": "0.33% and 0%"}, {"measurement": "Population Membrane Permeable-Phenotype (%)", "setting": "[2]", "value": 0, "unit": "%"}, {"measurement": "Population Mitochondria Different-Phenotype (%)", "setting": "[2]", "value": "33.96% and 33.33%"}, {"measurement": "Population Mitotic Cells (%)", "setting": "[2]", "value": "89.55% and 89.51%"}, {"measurement": "Population Normal (%)", "setting": "[2]", "value": "99.67% and 100%"}, {"measurement": "Population Pyknosed Nuclei (%)", "setting": "[2]", "value": "44.67% and 82.18%"}, {"measurement": "Total Cell Count", "setting": "[2]", "value": "301 and 174"}, {"measurement": "Population Apoptotic (%)", "setting": "[3]", "value": "11.32% and 14.85%"}, {"measurement": "Population Fragmented Nuclei (%)", "setting": "[3]", "value": "0.96% and 6.08%"}, {"measurement": "Population Hoechst High Intensity Objects (%)", "setting": "[3]", "value": "0.19% and 0%"}, {"measurement": "Population Membrane Permeable-Phenotype (%)", "setting": "[3]", "value": "0.49% and 2.63%"}, {"measurement": "Population Mitochondria Different-Phenotype (%)", "setting": "[3]", "value": "14.43% and 13.16%"}, {"measurement": "Population Mitotic Cells (%)", "setting": "[3]", "value": "88.68% and 85.15%"}, {"measurement": "Population Normal (%)", "setting": "[3]", "value": "99.81% and 100%"}, {"measurement": "Population Tubulin-Different-Phenotype (%)", "setting": "[3]", "value": "9.78% and 7.89%"}, {"measurement": "Population Apoptotic (%)", "setting": "[4]", "value": "19.64% and 15.94%"}, {"measurement": "Population Fragmented Nuclei (%)", "setting": "[4]", "value": "2.8% and 0.54%"}, {"measurement": "Population Healthy Nuclei (%)", "setting": "[4]", "value": "71.1% and 24.46%"}, {"measurement": "Population Hoechst High Intensity Objects (%)", "setting": "[4]", "value": "0.23% and 0%"}, {"measurement": "Population Membrane Permeable-Phenotype (%)", "setting": "[4]", "value": "1.31% and 0%"}, {"measurement": "Population Mitochondria Different-Phenotype (%)", "setting": "[4]", "value": "27.87% and 13.33%"}, {"measurement": "Population Mitotic Cells (%)", "setting": "[4]", "value": "80.36% and 84.06%"}, {"measurement": "Population Normal (%)", "setting": "[4]", "value": "99.77% and 100%"}, {"measurement": "Population Pyknosed Nuclei (%)", "setting": "[4]", "value": "26.11% and 75%"}, {"measurement": "Total Cell Count", "setting": "[4]", "value": "430 and 184"}, {"measurement": "Population Apoptotic (%)", "setting": "[5]", "value": "7.89% and 12.96%"}, {"measurement": "Population Fragmented Nuclei (%)", "setting": "[5]", "value": "3.42% and 3.98%"}, {"measurement": "Population Healthy Nuclei (%)", "setting": "[5]", "value": "87.9% and 72.12%"}, {"measurement": "Population Hoechst High Intensity Objects (%)", "setting": "[5]", "value": "0% and 1.74%"}, {"measurement": "Population Membrane Permeable-Phenotype (%)", "setting": "[5]", "value": "5.37% and 2.45%"}, {"measurement": "Population Mitochondria Different-Phenotype (%)", "setting": "[5]", "value": "12.03% and 23.31%"}, {"measurement": "Population Mitotic Cells (%)", "setting": "[5]", "value": "92.11% and 87.04%"}, {"measurement": "Population Normal (%)", "setting": "[5]", "value": "100% and 98.26%"}, {"measurement": "Population Pyknosed Nuclei (%)", "setting": "[5]", "value": "8.68% and 23.89%"}, {"measurement": "Population Apoptotic (%)", "setting": "[6]", "value": "9.93% and 27.4%"}, {"measurement": "Population Fragmented Nuclei (%)", "setting": "[6]", "value": "4.13% and 2.25%"}, {"measurement": "Population Healthy Nuclei (%)", "setting": "[6]", "value": "81.99% and 70.41%"}, {"measurement": "Population Hoechst High Intensity Objects (%)", "setting": "[6]", "value": 0, "unit": "%"}, {"measurement": "Population Membrane Permeable-Phenotype (%)", "setting": "[6]", "value": "8.52% and 2.66%"}, {"measurement": "Population Mitochondria Different-Phenotype (%)", "setting": "[6]", "value": "24.73% and 43.09%"}, {"measurement": "Population Mitotic Cells (%)", "setting": "[6]", "value": "90.07% and 72.6%"}, {"measurement": "Population Normal (%)", "setting": "[6]", "value": 100, "unit": "%"}, {"measurement": "Population Pyknosed Nuclei (%)", "setting": "[6]", "value": "13.88% and 27.34%"}]}
{"smiles": "Cl.c1ccc2c(c1)CCC[C@H]2Nc1nc2ccccc2[nH]1", "values": [{"measurement": "Population Apoptotic (%)", "setting": "[1]", "value": "12.41% and 9.85%"}, {"measurement": "Population Fragmented Nuclei (%)", "setting": "[1]", "value": "1.91% and 2.52%"}, {"measurement": "Population Hoechst High Intensity Objects (%)", "setting": "[1]", "value": "0.95% and 0.62%"}, {"measurement": "Population Membrane Permeable-Phenotype (%)", "setting": "[1]", "value": "0.58% and 0%"}, {"measurement": "Population Mitotic Cells (%)", "setting": "[1]", "value": "87.59% and 90.15%"}, {"measurement": "Population Normal (%)", "setting": "[1]", "value": "99.05% and 99.38%"}, {"measurement": "Population Pyknosed Nuclei (%)", "setting": "[1]", "value": "43.63% and 83.02%"}, {"measurement": "Total Cell Count", "setting": "[1]", "value": "317 and 160"}, {"measurement": "Population Apoptotic (%)", "setting": "[2]", "value": "7.19% and 13.79%"}, {"measurement": "Population Fragmented Nuclei (%)", "setting": "[2]", "value": "2.56% and 5.8%"}, {"measurement": "Population Hoechst High Intensity Objects (%)", "setting": "[2]", "value": "0.57% and 0%"}, {"measurement": "Population Membrane Permeable-Phenotype (%)", "setting": "[2]", "value": 0, "unit": "%"}, {"measurement": "Population Mitotic Cells (%)", "setting": "[2]", "value": "92.81% and 86.21%"}, {"measurement": "Population Normal (%)", "setting": "[2]", "value": "99.43% and 100%"}, {"measurement": "Population Pyknosed Nuclei (%)", "setting": "[2]", "value": "47.58% and 84.06%"}, {"measurement": "Total Cell Count", "setting": "[2]", "value": "353 and 138"}, {"measurement": "Population Apoptotic (%)", "setting": "[3]", "value": "15.19% and 12.5%"}, {"measurement": "Population Fragmented Nuclei (%)", "setting": "[3]", "value": "2.28% and 0.59%"}, {"measurement": "Population Healthy Nuclei (%)", "setting": "[3]", "value": "64.94% and 28.82%"}, {"measurement": "Population Hoechst High Intensity Objects (%)", "setting": "[3]", "value": 0, "unit": "%"}, {"measurement": "Population Membrane Permeable-Phenotype (%)", "setting": "[3]", "value": "1.6% and 2.04%"}, {"measurement": "Population Mitotic Cells (%)", "setting": "[3]", "value": "84.81% and 87.5%"}, {"measurement": "Population Normal (%)", "setting": "[3]", "value": 100, "unit": "%"}, {"measurement": "Population Pyknosed Nuclei (%)", "setting": "[3]", "value": "32.78% and 70.59%"}, {"measurement": "Population Tubulin-Different-Phenotype (%)", "setting": "[3]", "value": "15.97% and 10.2%"}, {"measurement": "Total Cell Count", "setting": "[3]", "value": "482 and 170"}, {"measurement": "Population Apoptotic (%)", "setting": "[4]", "value": "10.9% and 23.53%"}, {"measurement": "Population Fragmented Nuclei (%)", "setting": "[4]", "value": "2.57% and 5.7%"}, {"measurement": "Population Hoechst High Intensity Objects (%)", "setting": "[4]", "value": 0, "unit": "%"}, {"measurement": "Population Membrane Permeable-Phenotype (%)", "setting": "[4]", "value": "2.68% and 0%"}, {"measurement": "Population Mitochondria Different-Phenotype (%)", "setting": "[4]", "value": "18.75% and 10%"}, {"measurement": "Population Mitotic Cells (%)", "setting": "[4]", "value": "89.1% and 76.47%"}, {"measurement": "Population Normal (%)", "setting": "[4]", "value": 100, "unit": "%"}, {"measurement": "Population Pyknosed Nuclei (%)", "setting": "[4]", "value": "30.89% and 75.32%"}, {"measurement": "Population Tubulin-Different-Phenotype (%)", "setting": "[4]", "value": "23.81% and 10%"}, {"measurement": "Population Apoptotic (%)", "setting": "[5]", "value": "8.15% and 21.05%"}, {"measurement": "Population Fragmented Nuclei (%)", "setting": "[5]", "value": "2.18% and 2.63%"}, {"measurement": "Population Healthy Nuclei (%)", "setting": "[5]", "value": "84.41% and 64.04%"}, {"measurement": "Population Hoechst High Intensity Objects (%)", "setting": "[5]", "value": "0% and 0.44%"}, {"measurement": "Population Membrane Permeable-Phenotype (%)", "setting": "[5]", "value": "3.88% and 2.74%"}, {"measurement": "Population Mitochondria Different-Phenotype (%)", "setting": "[5]", "value": "18.59% and 17.81%"}, {"measurement": "Population Mitotic Cells (%)", "setting": "[5]", "value": "91.85% and 78.95%"}, {"measurement": "Population Normal (%)", "setting": "[5]", "value": "100% and 99.56%"}, {"measurement": "Population Pyknosed Nuclei (%)", "setting": "[5]", "value": "13.41% and 33.33%"}, {"measurement": "Population Fragmented Nuclei (%)", "setting": "[6]", "value": "2.01% and 3.85%"}, {"measurement": "Population Healthy Nuclei (%)", "setting": "[6]", "value": "79.3% and 55.49%"}, {"measurement": "Population Hoechst High Intensity Objects (%)", "setting": "[6]", "value": "0.32% and 0%"}, {"measurement": "Population Membrane Permeable-Phenotype (%)", "setting": "[6]", "value": "5.99% and 1.98%"}, {"measurement": "Population Mitochondria Different-Phenotype (%)", "setting": "[6]", "value": "26.23% and 33.66%"}, {"measurement": "Population Mitotic Cells (%)", "setting": "[6]", "value": "94.35% and 78.38%"}, {"measurement": "Population Normal (%)", "setting": "[6]", "value": "99.68% and 100%"}, {"measurement": "Population Pyknosed Nuclei (%)", "setting": "[6]", "value": "18.69% and 40.66%"}]}
